Results taken from ChEMBL document CHEMBL1130238, “Synthesis and biological activity of a series of potent fluoromethyl ketone inhibitors of recombinant human calpain I” (J Med Chem, 1997).
Starred links: 1 amine or outer side, 2 acyl side, 3 side chain; linkers in the order of their positions; H or OH if unused. Non-standard residues stand in square brackets, D forms with d. Residues, ends and D or L forms follow the SMILES beside them. ξ: configuration not given here. *: point of attachment. Hydrocinnamoyl = O=C(CCc1ccccc1)*; ξF = NC(Cc1ccccc1)C(=O)O; Cbz = O=C(OCc1ccccc1)*; Boc = CC(C)(C)OC(=O)*; ξL = CC(C)CC(N)C(=O)O; CO = O=C([*:1])[*:2]; NHBn = c1ccc(CN*)cc1; ξAbu = CCC(N)C(=O)O; ξS = NC(CO)C(=O)O; CH2F = FC*

Columns and labels:
[1] = target: Cathepsin B (Homo sapiens) (UniProt P07858); assay: Compound was tested for inhibitory against cathepsin B
How it was run: (§1)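 Rates of enzyme inactivation for cathepsins B and L were measured using Cbz-Phe-Arg-AMC as the fluorogenic substrate, under previously published assay conditions.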

[2] = target: Procathepsin L (Homo sapiens) (UniProt P07711); assay: Compound was tested for inhibitory against cathepsin L.; how it was run: as §1
Procathepsin L (Homo sapiens), sequence (P07711 114-333 limits assumed): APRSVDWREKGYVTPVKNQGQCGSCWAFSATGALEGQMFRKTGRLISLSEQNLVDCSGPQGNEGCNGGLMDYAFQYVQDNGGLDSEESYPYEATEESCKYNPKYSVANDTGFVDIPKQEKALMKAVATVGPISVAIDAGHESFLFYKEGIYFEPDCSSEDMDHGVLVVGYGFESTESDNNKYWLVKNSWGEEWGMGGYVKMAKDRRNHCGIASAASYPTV

[3] = test system: MOLT-4; assay: Inhibitory activity against MOH-4 cells(Human Leukemia T- cells) using intact cell assay method.; format: functional, cell-based
How it was run: (§2)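 Molt-4 cells (2×10^7/mL in HEPES-buffered saline, pH 7.2–7.5) were preincubated with inhibitor for 10 min at 37 °C, then challenged for 30 min at 37 °C by adding medium containing inhibitor, 10 mM Ca2+ and 40 μM ionomycin. Lysates were immunoblotted for calpain I-mediated spectrin breakdown products. Percent inhibition came from densitometry against no-inhibitor samples; IC50 by nonlinear regression.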

[4] = target: T1, Calpain-1 catalytic subunit (Homo sapiens) (UniProt P07384); assay: Inhibition of Calpain-I receptor
T1 sequence (whole entry): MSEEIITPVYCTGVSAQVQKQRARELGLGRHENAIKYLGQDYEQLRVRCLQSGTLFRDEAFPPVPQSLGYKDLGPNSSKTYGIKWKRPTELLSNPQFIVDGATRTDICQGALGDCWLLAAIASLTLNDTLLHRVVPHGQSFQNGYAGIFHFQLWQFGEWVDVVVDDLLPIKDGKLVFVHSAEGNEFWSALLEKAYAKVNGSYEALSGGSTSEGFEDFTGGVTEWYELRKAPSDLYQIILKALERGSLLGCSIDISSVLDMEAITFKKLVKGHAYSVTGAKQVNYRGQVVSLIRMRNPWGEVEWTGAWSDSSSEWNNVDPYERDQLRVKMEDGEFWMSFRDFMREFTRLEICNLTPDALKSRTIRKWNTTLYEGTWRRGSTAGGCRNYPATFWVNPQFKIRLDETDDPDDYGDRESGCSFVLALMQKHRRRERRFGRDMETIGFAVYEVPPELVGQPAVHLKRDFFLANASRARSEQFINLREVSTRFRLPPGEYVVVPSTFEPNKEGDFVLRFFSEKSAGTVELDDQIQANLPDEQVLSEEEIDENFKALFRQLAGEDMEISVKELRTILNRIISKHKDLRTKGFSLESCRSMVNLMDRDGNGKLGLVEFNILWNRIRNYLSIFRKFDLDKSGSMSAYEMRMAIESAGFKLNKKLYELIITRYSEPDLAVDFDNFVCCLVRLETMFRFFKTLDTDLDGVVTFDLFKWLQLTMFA

[5] = target: Procathepsin L (Homo sapiens) (UniProt P07711); assay: Compound was tested for inhibitory against cathepsin L; how it was run: as §1
[6] = target: Cathepsin B (Homo sapiens) (UniProt P07858); assay: Compound was tested for inhibitory against Cathepsin B; how it was run: as §1
[7] = target: Procathepsin L (Homo sapiens) (UniProt P07711); assay: Compound was tested for inhibitory activity against cathepsin L; how it was run: as §1
[8] = target: T1, Calpain-1 catalytic subunit (Homo sapiens); assay: Compound was tested for inhibitory uM
[9] = target: Cathepsin B (Homo sapiens) (UniProt P07858); assay: Compound was tested for inhibitory activity against cathepsin B
How it was run: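 Rate of inactivation of cathepsin B, with Cbz-Phe-Arg-AMC as substrate.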

[10] = test system: MOLT-4; assay: Inhibitory activity against […] cells(Human Leukemia T- cells) using intact cell assay method, at 10 uM; format: functional; how it was run: as §2
[11] = target: Cathepsin B (Homo sapiens) (UniProt P07858); assay: Compound was tested for inhibitory activities against cathepsin B; how it was run: as §1

| Structure (SMILES) | K [1] | IC50 [3] | K [4] | K [5] | also measured |
| --- | --- | --- | --- | --- | --- |
| CC(C)C[C@H](NS(=O)(=O)N1CCOCC1)C(=O)NC(Cc1ccccc1)C(=O)CF (stereo partly specified) | 100 M⁻¹ s⁻¹ | 10000 nM | 67200 M⁻¹ s⁻¹ | – | K [2]: 3200 M⁻¹ s⁻¹ |
| CC(C)C[C@H](NC(=O)N1CCc2ccccc2C1)C(=O)NC(Cc1ccccc1)C(=O)CF (stereo partly specified) | – | 200 nM | – | 48400 M⁻¹ s⁻¹ | K [6]: 7500 M⁻¹ s⁻¹ |
| CC(C)C[C@H](NC(=O)OCc1ccccc1)C(=O)NC(COC1CCCCO1)C(=O)CF (stereo partly specified) | 9000 M⁻¹ s⁻¹ | 1300 nM | 100000 M⁻¹ s⁻¹ | – | K [7]: 22600 M⁻¹ s⁻¹ |
| CC(C)C[C@H](NC(=O)[C@H]1O[C@@H]1C(=O)O)C(=O)NCCCCN=C(N)N | – | – | 4700 M⁻¹ s⁻¹ | – | – |
| CC(NC(=O)[C@H](Cc1ccccc1)NC(=O)OCc1ccccc1)C(=O)CF (stereo partly specified) | – | – | – | 110000 M⁻¹ s⁻¹ | K [8]: No significant inhibition; K [9]: 21000 M⁻¹ s⁻¹ |
| CC(C)C[C@H](NC(=O)OC(C)(C)C)C(=O)NC(Cc1ccccc1)C(=O)CF (stereo partly drawn) (Boc-Leu-[ξF]-CH2F) | – | – | 68600 M⁻¹ s⁻¹ | 100 M⁻¹ s⁻¹ | inhibition at 10 µM [10]: 42%; K [11]: 150 M⁻¹ s⁻¹ |
| CCC(NC(=O)[C@H](CC(C)C)NC(=O)OCc1ccccc1)C(=O)CF (stereo partly drawn) (Cbz-Leu-[ξAbu]-CH2F) | 24500 M⁻¹ s⁻¹ | – | 24200 M⁻¹ s⁻¹ | 64000 M⁻¹ s⁻¹ | – |
| CC(C)C[C@H](NC(=O)OCc1ccccc1)C(=O)NC(Cc1ccccc1)C(=O)CF (stereo partly drawn) (Cbz-Leu-[ξF]-CH2F) | 300 M⁻¹ s⁻¹ | 200 nM | 136000 M⁻¹ s⁻¹ | 5000 M⁻¹ s⁻¹ | – |
| CC(C)C[C@H](NC(=O)OCc1ccccc1)C(=O)NC(CO)C(=O)CF (stereo partly drawn) (Cbz-Leu-[ξS]-CH2F) | 16300 M⁻¹ s⁻¹ | – | 21000 M⁻¹ s⁻¹ | 31000 M⁻¹ s⁻¹ | – |
| CC(C)[C@H](NC(=O)OCc1ccccc1)C(=O)NC(Cc1ccccc1)C(=O)CF (stereo partly drawn) (Cbz-Val-[ξF]-CH2F) | 360 M⁻¹ s⁻¹ | – | 35000 M⁻¹ s⁻¹ | 21500 M⁻¹ s⁻¹ | – |
| CC(C)CC(NC(=O)OCc1ccccc1)C(=O)N[C@@H](CC(C)C)C(=O)NC(Cc1ccccc1)C(=O)CF (stereo partly specified) (Cbz-[ξL]-Leu-[ξF]-CH2F) | 4600 M⁻¹ s⁻¹ | 100 nM | 290000 M⁻¹ s⁻¹ | 256000 M⁻¹ s⁻¹ | – |
| CC(C)C[C@H](N)C(=O)N[C@@H](Cc1ccccc1)C(=O)CF (H-Leu-Phe-CH2F) | 25 M⁻¹ s⁻¹ | – | 8000 M⁻¹ s⁻¹ | 250 M⁻¹ s⁻¹ | – |
| CC(C)C[C@H](NC(=O)CCc1ccccc1)C(=O)NC(Cc1ccccc1)C(=O)CF (stereo partly specified) (Hydrocinnamoyl-Leu-[ξF]-CH2F) | 600 M⁻¹ s⁻¹ | – | 26600 M⁻¹ s⁻¹ | 800 M⁻¹ s⁻¹ | – |
| CC(C)C[C@H](NC(=O)NCc1ccccc1)C(=O)NC(Cc1ccccc1)C(=O)CF (stereo partly specified) ({NHBn-CO}-Leu-[ξF]-CH2F) | – | 800 nM | 67000 M⁻¹ s⁻¹ | – | K [7]: 9400 M⁻¹ s⁻¹; K [6]: 275 M⁻¹ s⁻¹ |
